Screening data from PubChem.
LMPTP inh: LMPTP phosphatase inhibitors, primary screen, biochemical, fluorescence intensity, uHTS. 360,000 compounds, 0.22% hits. Low molecular weight phosphotyrosine protein phosphatase (Homo sapiens), P24666. inhibition, % at 20 µM. recombinant LMPTP-A, OMFP fluorogenic substrate;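 active means compounds that cut the enzyme signal by at least half of the control window in the single-dose screen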;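 further: plate controls were DMSO wells with enzyme plus substrate for no effect and substrate without enzyme for full effect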
Target sequence (P24666 whole entry, looked up): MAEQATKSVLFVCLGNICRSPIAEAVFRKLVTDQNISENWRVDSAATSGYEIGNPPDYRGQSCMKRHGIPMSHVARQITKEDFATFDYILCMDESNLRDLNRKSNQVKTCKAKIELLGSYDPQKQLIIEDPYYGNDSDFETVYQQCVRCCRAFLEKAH
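Assay system: LMPTP-A phosphatase enzyme | Input: 0.625 nM enzyme | Also added: Fluorogenic phosphatase substrate OMFP at 400 µM final | Compound dosing: One test concentration per compound, 20 µM, with 3% DMSO overall | Schedule: 50 min enzyme reaction at room temperature, protected from light | Signal: Fluorescence intensity | Benchmarks: no-enzyme and uninhibited controls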
Rpn11 block: Rpn11 (PSMD14) deubiquitinase inhibitors, primary screen, biochemical, fluorescence polarization, uHTS | 26S proteasome non-ATPase regulatory subunit 14 (Homo sapiens), O00487 | human 26S proteasome, Ub4-pepOG fluorescence polarization; 20S core pre-blocked with epoxomicin | inhibition, % at 20 µM | 360,000 compounds, 0.59% hits;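 active means inhibition at 20 µM, scaled to each plate's controls, above about 33%, limit read from the data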
Target sequence (O00487 whole entry, looked up): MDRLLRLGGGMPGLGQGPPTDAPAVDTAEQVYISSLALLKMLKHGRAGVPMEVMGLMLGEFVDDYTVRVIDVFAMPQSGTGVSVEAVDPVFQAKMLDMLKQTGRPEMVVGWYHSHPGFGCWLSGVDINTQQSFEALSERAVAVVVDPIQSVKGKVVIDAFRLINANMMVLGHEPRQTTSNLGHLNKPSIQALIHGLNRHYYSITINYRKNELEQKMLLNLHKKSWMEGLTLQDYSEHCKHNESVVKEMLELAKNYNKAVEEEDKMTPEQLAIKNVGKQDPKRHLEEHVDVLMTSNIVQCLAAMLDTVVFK
Scp1 inh: Scp-1 phosphatase inhibitors, primary screen, biochemical, colorimetric, uHTS; Carboxy-terminal domain RNA polymerase II polypeptide A small phosphatase 1 (Homo …; Recombinant Scp1, phosphopeptide, malachite green phosphate absorbance; inhibition, % at 20 µM; 340,000 compounds, 0.88% hits; AID 493091, 2011;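 active means inhibition above about 50% at 20 µM, limit read from the data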;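 further: plate controls were DMSO wells with enzyme for no effect and wells lacking enzyme for full effect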
Target sequence (Q9GZU7 76-261 limits assumed): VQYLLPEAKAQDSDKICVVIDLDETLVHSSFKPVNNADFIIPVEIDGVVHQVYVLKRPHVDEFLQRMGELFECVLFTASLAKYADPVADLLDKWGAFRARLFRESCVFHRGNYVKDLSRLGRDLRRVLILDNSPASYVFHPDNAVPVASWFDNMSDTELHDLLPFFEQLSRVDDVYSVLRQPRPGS
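Times: enzyme reaction 45 min at room temperature, colour 5 min, stabilisation 30 min. Material: SCP-1 catalytic fragment, aa 76-261. Medium: Acidic Tris acetate buffer with magnesium and detergent. Signal: colorimetric free-phosphate detection, absorbance 630 nm. Read-out basis: % inhibition of SCP-1 phosphate liberation. Reagent: Phosphorylated 17-residue peptide substrate.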
DNMT1 inh: human DNMT1 methyltransferase inhibitors, primary screen, biochemical, molecular beacon, fluorescence, HinP1I cleavage, uHTS. DNA (cytosine-5)-methyltransferase 1 (Homo sapiens), P26358. inhibition (reported as % activation of signal), % at 10 µM. 360,000 compounds, 0.83% hits. AID 588458, 2011; in the data active means inhibition above about 50%
STEP inh: STEP phosphatase inhibitors, primary screen, biochemical, fluorescence intensity, uHTS; AID 588621, 2011; recombinant STEP, OMFP fluorogenic substrate; 360,000 compounds, 0.25% hits; inhibition, % at 20 µM; Tyrosine-protein phosphatase non-receptor type 5 (Homo sapiens), P54829;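 active means inhibition at 20 µM, scaled per plate between control wells, above about 37%, limit read from the data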;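 further: 0% = DMSO with enzyme and substrate and 100% = substrate only without enzyme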
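Assay system: isolated STEP enzyme. Buffer or medium: pH 6.0 Bis-Tris with DTT and Tween 20. Also added: fluorogenic phosphatase substrate OMFP at 25 µM final. Dosing: 20 µM, 1% DMSO. Timing: 20 min reaction, room temperature, in the dark. Measured by: fluorescence intensity, excitation 480 nm, emission 540 nm. Evaluation: normalized % inhibition.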
Scp1 confirm: Scp-1 phosphatase inhibitors, retest, confirmation, biochemical, colorimetric, single concentration; shares compounds with Scp1 inh; 2,500 compounds, 61% hits; AID 540281, 2011; recombinant SCP-1 catalytic domain, phosphate release, malachite green absorbance; inhibition, % at 20 µM;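 further: plate controls were DMSO with enzyme for no effect and buffer wells lacking enzyme for full effect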
Scp-1 MG ctr: colorimetric readout interference by compounds, confirmation, artefact control for Scp-1 inhibitor project, biochemical, single concentration; shares compounds with Scp1 inh; Colorimetric interference counterscreen, malachite green absorbance 630 nm; apparent inhibition (interference), % at 20 µM; 2,500 tested, under 10 active; AID 540313, 2011;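 further: compounds added after enzyme reaction finished so only phosphate colour detection is probed; plate controls were DMSO wells with completed Scp-1 reaction for no effect and substrate wells lacking enzyme for full effect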
Scp1 DSF: Scp-1 binding by thermal shift, confirmation, orthogonal assay for Scp-1 inhibitor project, biophysical, differential scanning fluorimetry; shares compounds with Scp1 inh; Recombinant SCP1, Sypro Orange thermal shift Tm; thermal shift relative to vanadate control, % at 40 µM; 1,500 compounds, 25% hits;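 active means substances whose mean melting-temperature shift, as a percentage of the reference inhibitor's shift, reaches about 5.3%, limit read from the data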;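 further: 0% = Tm of DMSO wells and 100% = Tm with sodium orthovanadate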
DNMT1 interf DR: spectral interference with molecular beacon fluorescence, dose response, artefact control for DNMT1 inhibitor project, biochemical, fluorescent molecular beacon | shares compounds with DNMT1 inh | spectral interference counter-screen | IC50, µM | 200 tested, under 10 active | AID 602382, 2012; call rule not given here
DNMT1 inh conf: DNMT1 methyltransferase inhibitor retest, confirmation, biochemical, molecular beacon, fluorescence, single concentration. 2,300 compounds, 8% hits. inhibition, % at 10 µM. DNMT1 molecular beacon HinP1I cleavage. shares compounds with DNMT1 inh;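 active means average inhibition of at least 30% in the single-concentration confirmation test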
Beacon interf: beacon fluorescence artifact counter-screen; DNMT1 molecular beacon spectral interference counterscreen, fluorescence 485/520; AID 602387; activation (fluorescence interference), % at 10 µM; shares compounds with DNMT1 inh; 2,300 compounds, 1% hits;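 active means activation of at least 30% at 10 µM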;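 further: DNMT1 catalytic domain with a HinP1I cleavage step and a FAM/dabcyl DNA beacon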
Active calls of the source: *; . = no result given. The list is not random: actives were taken first. Their share in the collection is about 2%.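 How the source made its calls, unless noted: active means inhibition of at least 30% at 20 µM; inactive means the rest.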

SMILES	LMPTP inh	Rpn11 block	Scp1 inh	DNMT1 inh	STEP inh	Scp1 confirm	Scp-1 MG ctr	Scp1 DSF	DNMT1 inh conf	Beacon interf	others
CC(C)CC1NC(=O)N(CC(=O)Nc2ccc3c(c2)OCCO3)C1=O (stereo unspecified)	-2	0	-7	-3	1	.	.	.	.	.
COc1ccc(S(=O)(=O)N2CCN(C(=O)c3cc4c(s3)CCC4)CC2)cc1	57*	10	84*	100*	36	68*	-17	5	40*	0	DNMT1 interf DR=>99
CN(C)c1ccc(/C=N/NC(=O)c2cc(=O)[nH]c3ccccc23)cc1	3	3	0	1	0	.	.	.	.	.
Cc1ccc(C(=O)c2c[nH]c(C(=O)NCc3cccnc3)c2)cc1	-1	1	-18	3	-3	.	.	.	.	.
O=C(Cn1cnc2scc(-c3cccc([N+](=O)[O-])c3)c2c1=O)NCc1ccco1	21	-17	78*	83*	8	70*	-11	11*	16	-1
CC(Nc1nc(-c2cccc(Br)c2)cs1)c1nc2cc(Cl)c(N3CCCCC3)cc2n1CCOCCO (stereo unspecified)	3	6	0	-8	-1	.	.	.	.	.
CC(NC(=O)COc1cc(=O)n(C)c2ccccc12)c1ccc2c(c1)OCCO2 (stereo unspecified)	-1	-7	-6	4	-4	-9	-11	.	.	.
Cc1cccc(N2CCN(C(=O)CCS(=O)(=O)c3ccc(Br)cc3)CC2C)c1 (stereo unspecified)	0	-12	84*	70*	3	74*	-6	-1	1	-1
O=C(CSc1cccc[n+]1[O-])Nc1cc2c(cc1Cl)C(=O)c1ccccc1C2=O	50*	-12	85*	92*	49*	11	-20	.	2	-10
O=C(COC(=O)c1c2c(nc3ccccc13)/C(=C/c1cccc([N+](=O)[O-])c1)CCC2)NC1CCS(=O)(=O)C1 (stereo unspecified)	0	-1	2	-16	0	.	.	.	.	.
CC(=O)c1c(O)cc(=O)n(-c2ccccc2)c1-c1ccc(Cl)cc1	0	-5	-6	10	-1	.	.	.	.	.
O=C(N/N=C\C=C\c1ccco1)c1cc(-c2ccc3ccccc3c2)n[nH]1	15	5	70*	68*	4	42*	-14	13*	5	30
Cc1ccc(C2/C(=C(/O)c3ccc4c(c3)CC(C)O4)C(=O)C(=O)N2CCCn2ccnc2)cc1 (stereo unspecified)	11	0	-2	-4	-1	.	.	.	.	.
CCOC(=O)N1CCN(C(=O)C2CCN(C(=O)c3ccc(C(C)(C)C)cc3)CC2)CC1	2	-4	5	1	0	.	.	.	.	.
O=CC(O)C1OC(=O)C(O)C1O (stereo unspecified)	6	-15	64*	90*	10	43*	-9	-15	44*	4	DNMT1 interf DR=>99
O=C(COC(=O)c1c2c(nc3ccccc13)/C(=C\c1ccco1)CC2)NC1CCCC1	65*	-7	91*	97*	18	61*	-14	15*	20	-2
O=C(NCc1cccc(CNC(=O)C(=O)NCc2ccco2)c1)C(=O)NCc1ccco1	56*	14	91*	91*	10	65*	-8	-12	19	4
O=C(COC(=O)/C=C/c1ccccc1[N+](=O)[O-])NC1CCS(=O)(=O)C1 (stereo unspecified)	-1	-6	-5	2	-1	.	.	.	.	.
O=C(Nc1cc(C(F)(F)F)ccc1F)C1Cc2c(-c3ccccc3Oc3ccccc3)ccnc2O1 (stereo unspecified)	4	-1	.	-7	0	.	.	.	.	.
CCCCCc1nnc(NC(=O)Cc2cccs2)s1	6	9	68*	59*	9	85*	1	6.3*	10	2
CC(/C=C/c1ccccc1)=N/NC(=O)c1cccc(Br)c1	1	0	8	0	0	.	.	.	.	.
Cn1c(SCC(=O)NC(=O)NCc2ccco2)nnc1-c1ccccc1	46	-13	92*	86*	7	62*	-17	-13	1	2
CCN1CCN(C(CCc2ccccc2)C(=O)NC2CCCCC2)CC1 (stereo unspecified)	-1	9	.	0	-2	.	.	.	.	.
S=c1[nH]nc(COc2ccccc2)n1/N=C/C=C/c1ccco1	2	11	-3	9	2	.	.	.	.	.
Cc1ccccc1NC(=O)CSc1ccsc1[N+](=O)[O-]	50	-12	72*	104*	18	62*	-15	14*	49*	-2	DNMT1 interf DR=>99
SMILES	LMPTP inh	Rpn11 block	Scp1 inh	DNMT1 inh	STEP inh	Scp1 confirm	Scp-1 MG ctr	Scp1 DSF	DNMT1 inh conf	Beacon interf	others
CC[N+](CC)(CC)CCCCOc1ccc2c(c1)C(=O)c1cc(OCCCC[N+](CC)(CC)CC)ccc1-2	7	10	99*	50*	1	10	2	.	13	-2
Cc1ccc(-c2ccc(C(=O)Nc3ccccc3)o2)c2ccccc12	5	8	-14	-16	3	.	.	.	.	.
CCCCCCCC[n+]1cccc2c3ccccc3ccc21	4	-16	26	6	4	.	.	.	.	.
Cc1cc(C=O)c(C)n1-c1ccc(Cl)c(C(=O)O)c1	4	-16	74*	88*	66*	76*	-16	6.2*	21	-2
CC(C)(C)Cc1nnc(NC(=O)Cc2cccs2)s1	21	10	58*	56*	8	63*	-21	7.2*	9	1
Cc1cccc2sc(NS(=O)(=O)c3ccccc3)nc12	0	-4	-8	2	2	.	.	.	.	.
CCCCn1c(SCC(=O)NC(=O)NCc2ccco2)nc2cc(S(N)(=O)=O)ccc21	9	-19	64*	89*	2	58*	-12	-3	5	1
COc1ccc(-c2nnc(NC(=O)c3cccs3)s2)c(OC)c1	45	4	96*	80*	14	67*	-16	-18	2	-4
N=C1C(c2nc3ccccc3s2)=C(O)CN1NC(=O)c1c[nH]c2ccccc12	35	34	64*	65*	37	54*	-15	4	2	0
